ChEMBL document CHEMBL1148550, “4-Phenyl-4-[1H-imidazol-2-yl]-piperidine derivatives, a novel class of selective delta-opioid agonists” (Bioorg Med Chem Lett, 2006)

Key:
[1] = molecular target: Opioid receptors; mu & delta (Homo sapiens) (UniProt P41143+P35372); assay: Selectivity for cloned human mu opioid receptor over delta opioid receptor; type: protein assay
Mu-type opioid receptor = Mu-type opioid receptor (Homo sapiens, UniProt P35372); assay: Displacement of [3H]DAMGO from cloned human mu opioid receptor
Procedure, shortened: (§1)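 Radioligand competition binding at cloned human receptors: [³H]DAMGO for mu, [³H]DPDPE for delta, [³H]U69593 for kappa. Ki is the concentration giving half-maximal inhibition of tracer binding.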

[2] = molecular target: Opioid receptors; delta & kappa (Homo sapiens) (UniProt P41145+P41143); assay: Selectivity for cloned human kappa opioid receptor over delta opioid receptor; type: protein assay
[3] = molecular target: Kappa-type opioid receptor (Homo sapiens, UniProt P41145); assay: Displacement of [3H]U-69593 from cloned human kappa opioid receptor; procedure, shortened: as §1
[4] = molecular target: T1, Delta-type opioid receptor (Homo sapiens, UniProt P41143); assay: Displacement of [3H]DPDPE from cloned human delta opioid receptor; procedure, shortened: as §1
[5] = molecular target: T1, Delta-type opioid receptor; assay: Agonist potency assessed by [35S]GTP-gammaS binding assay in C6 Glioma cells expressing cloned human delta opioid receptor; type: functional, cell-based
Procedure, shortened: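 Membranes expressing human δ-opioid receptors; agonism read as percent stimulation of [³⁵S]GTPγS binding against log molar ligand concentration. pEC₅₀ derived from three-parameter logistic curve fits.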

Sequence of Kappa-type opioid receptor (P41145 whole entry): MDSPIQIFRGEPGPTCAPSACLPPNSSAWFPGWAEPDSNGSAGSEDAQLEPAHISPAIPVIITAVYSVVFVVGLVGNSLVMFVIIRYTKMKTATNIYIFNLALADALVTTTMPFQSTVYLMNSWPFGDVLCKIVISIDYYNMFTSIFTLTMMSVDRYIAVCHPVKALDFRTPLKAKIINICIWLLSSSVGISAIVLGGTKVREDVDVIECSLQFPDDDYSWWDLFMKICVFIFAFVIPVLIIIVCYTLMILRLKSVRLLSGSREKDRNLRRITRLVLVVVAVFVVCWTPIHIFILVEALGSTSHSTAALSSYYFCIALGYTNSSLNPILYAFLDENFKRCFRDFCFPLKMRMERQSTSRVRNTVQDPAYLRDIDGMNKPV
T1 sequence (P41143 whole entry): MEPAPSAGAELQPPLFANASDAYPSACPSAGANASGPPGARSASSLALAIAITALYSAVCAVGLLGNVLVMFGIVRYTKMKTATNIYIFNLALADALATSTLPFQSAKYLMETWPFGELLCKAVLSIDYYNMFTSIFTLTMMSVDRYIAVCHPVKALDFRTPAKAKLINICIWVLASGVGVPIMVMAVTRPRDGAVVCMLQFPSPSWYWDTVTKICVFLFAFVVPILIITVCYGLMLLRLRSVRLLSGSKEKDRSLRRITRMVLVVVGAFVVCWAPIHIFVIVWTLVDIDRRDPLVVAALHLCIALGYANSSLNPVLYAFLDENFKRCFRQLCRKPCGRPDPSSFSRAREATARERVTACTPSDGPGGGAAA
Sequence of Opioid receptors; delta & kappa (Homo sapiens) (P41143 whole entry, looked up): as the sequence (P41143 whole entry) above
Sequence of Opioid receptors; delta & kappa (Homo sapiens) (P41145 whole entry, looked up): as the sequence (P41145 whole entry) above
Sequence of Opioid receptors; mu & delta (Homo sapiens) (P35372 whole entry, looked up): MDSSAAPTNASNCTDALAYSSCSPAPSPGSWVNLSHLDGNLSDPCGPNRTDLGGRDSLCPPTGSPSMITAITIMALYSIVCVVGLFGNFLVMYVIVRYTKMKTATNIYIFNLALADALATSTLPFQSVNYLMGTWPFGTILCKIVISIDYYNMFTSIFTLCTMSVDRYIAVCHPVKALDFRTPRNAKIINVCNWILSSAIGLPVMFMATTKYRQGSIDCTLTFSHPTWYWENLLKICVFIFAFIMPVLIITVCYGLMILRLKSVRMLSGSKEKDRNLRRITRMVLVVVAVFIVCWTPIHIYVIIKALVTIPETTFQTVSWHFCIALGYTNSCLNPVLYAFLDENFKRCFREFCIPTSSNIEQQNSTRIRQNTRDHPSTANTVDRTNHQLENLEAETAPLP
Sequence of Opioid receptors; mu & delta (Homo sapiens) (P41143 whole entry, looked up): as the sequence (P41143 whole entry) above
Sequence of Mu-type opioid receptor (P35372 whole entry): as the sequence (P35372 whole entry, looked up) above

**Q.** With `O=C(Nc1ccccc1)N1CCC(c2ccccc2)(c2nccn2Cc2cccc(F)c2)CC1` as the compound, how does the Ratio Ki [1] read?
**A.** > 36

**Q.** What about the Ki (Mu-type opioid receptor) of the same compound?
**A.** > 4650 nM

**Q.** And the Ratio Ki [2]?
**A.** 15

**Q.** What about the Ki [3] of the same compound?
**A.** 1880 nM

**Q.** What about the Ki [4] of the same compound?
**A.** 128 nM

**Q.** Which Ratio Ki [1] does the source give for `CS(=O)(=O)N1CCC(c2ccccc2)(c2nccn2Cc2ccccc2)CC1` here?
**A.** > 101

**Q.** What about the Ki (Mu-type opioid receptor) of the same compound?
**A.** > 4650 nM

**Q.** And the Ratio Ki [2]?
**A.** 44

**Q.** What about the Ki [3] of the same compound?
**A.** 2010 nM

**Q.** What about the Ki [4] of the same compound?
**A.** 46 nM

**Q.** `O=C(Nc1ccccc1F)N1CCC(c2ccccc2)(c2nccn2Cc2ccccc2)CC1` was tested. Which Ki (Mu-type opioid receptor) did it give?
**A.** 2520 nM

**Q.** And the Ki [3]?
**A.** 318 nM

**Q.** What does the source list for `c1ccc(Cn2ccnc2C2(c3ccccc3)CCN(c3nccs3)CC2)cc1`?
**A.** Ratio Ki [1]: > 58; Ki (Mu-type opioid receptor): > 4650 nM; Ratio Ki [2]: 32; Ki [3]: 2530 nM; Ki [4]: 79 nM; EC50 [5]: 98 nM

**Q.** What does the source list for `O=C(Nc1ccccc1)N1CCC(c2ccccc2)(c2nccn2Cc2ccccn2)CC1`?
**A.** Ratio Ki [1]: 0.46; Ki (Mu-type opioid receptor): 1420 nM; Ratio Ki [2]: 0.015; Ki [3]: 46 nM; Ki [4]: 3070 nM

**Q.** How did the Ki (Mu-type opioid receptor) turn out when `O=C(Nc1ccccc1)N1CCC(c2ccccc2)(c2nccn2Cc2ccccc2F)CC1` was run?
**A.** 428 nM

**Q.** And the Ki [3]?
**A.** 116 nM

**Q.** Which results are given for `CN(C(=O)N1CCC(c2ccccc2)(c2nccn2Cc2ccccc2)CC1)c1ccccc1`?
**A.** Ki (Mu-type opioid receptor): > 4650 nM; Ki [3]: 397 nM

**Q.** With `COc1ccccc1NC(=O)N1CCC(c2ccccc2)(c2nccn2Cc2ccccc2)CC1` as the compound, how does the Ki (Mu-type opioid receptor) read?
**A.** > 4650 nM

**Q.** What about the Ki [3] of the same compound?
**A.** 782 nM

**Q.** `CN1CCN(C(=O)N2CCC(c3ccccc3)(c3nccn3Cc3ccccc3)CC2)CC1` was tested. Which Ratio Ki [1] did it give?
**A.** > 29

**Q.** And the Ki (Mu-type opioid receptor)?
**A.** > 4650 nM

**Q.** What about the Ratio Ki [2] of the same compound?
**A.** 5.3

**Q.** What about the Ki [3] of the same compound?
**A.** 858 nM

**Q.** What about the Ki [4] of the same compound?
**A.** 161 nM

**Q.** Which Ratio Ki [1] does the source give for `O=C(Nc1ccccc1)N1CCC(c2ccccc2)(c2nccn2Cc2ccccc2)CC1` here?
**A.** > 5.7

**Q.** What about the Ki (Mu-type opioid receptor) of the same compound?
**A.** > 465 nM

**Q.** What about the Ratio Ki [2] of the same compound?
**A.** 1.6

**Q.** What about the Ki [3] of the same compound?
**A.** 126 nM

**Q.** And the Ki [4]?
**A.** 81 nM

**Q.** And the EC50 [5]?
**A.** 1480 nM

**Q.** `O=C(Nc1cccc(F)c1)N1CCC(c2ccccc2)(c2nccn2Cc2ccccc2)CC1` was tested. Which Ki (Mu-type opioid receptor) did it give?
**A.** > 4650 nM

**Q.** And the Ki [3]?
**A.** > 4650 nM

**Q.** Which Ratio Ki [1] does the source give for `O=C(Nc1ccc(F)cc1)N1CCC(c2ccccc2)(c2nccn2Cc2ccccc2)CC1` here?
**A.** 12

**Q.** What about the Ki (Mu-type opioid receptor) of the same compound?
**A.** 1210 nM

**Q.** What about the Ratio Ki [2] of the same compound?
**A.** 1.5

**Q.** And the Ki [3]?
**A.** 148 nM

**Q.** What about the Ki [4] of the same compound?
**A.** 97 nM

**Q.** Which results are given for `NC(=O)N1CCC(c2ccccc2)(c2nccn2Cc2ccccc2)CC1`?
**A.** Ratio Ki [1]: > 51; Ki (Mu-type opioid receptor): > 4650 nM; Ratio Ki [2]: 3.4; Ki [3]: 334 nM; Ki [4]: 99 nM

**Q.** Which Ki (Mu-type opioid receptor) does the source give for `O=S(=O)(Nc1ccccc1)N1CCC(c2ccccc2)(c2nccn2Cc2ccccc2)CC1` here?
**A.** 980 nM

**Q.** And the Ki [4]?
**A.** 3.2 nM

**Q.** And the EC50 [5]?
**A.** 832 nM

**Q.** `O=C(Nc1ccccc1)N1CCC(c2ccccc2)(c2nccn2Cc2ccc(F)cc2)CC1` was tested. Which Ratio Ki [1] did it give?
**A.** > 23

**Q.** What about the Ki (Mu-type opioid receptor) of the same compound?
**A.** > 4650 nM

**Q.** What about the Ratio Ki [2] of the same compound?
**A.** 11

**Q.** What about the Ki [3] of the same compound?
**A.** 2160 nM

**Q.** What about the Ki [4] of the same compound?
**A.** 203 nM

**Q.** For `O=C(Nc1ccccc1)N1CCC(c2ccccc2)(c2nccn2C(=O)c2ccccc2)CC1`, which Ratio Ki [1] is on record?
**A.** > 1.2

**Q.** What about the Ki (Mu-type opioid receptor) of the same compound?
**A.** > 4650 nM

**Q.** What about the Ratio Ki [2] of the same compound?
**A.** 0.32

**Q.** And the Ki [3]?
**A.** 1190 nM

**Q.** What about the Ki [4] of the same compound?
**A.** 3700 nM

**Q.** Which results are given for `Cn1c(N2CCC(c3ccccc3)(c3nccn3Cc3ccccc3)CC2)nc2ccccc21`?
**A.** Ratio Ki [1]: 1.7; Ki (Mu-type opioid receptor): 235 nM; Ratio Ki [2]: 0.29; Ki [3]: 40 nM; Ki [4]: 138 nM

**Q.** Which results are given for `NS(=O)(=O)N1CCC(c2ccccc2)(c2nccn2Cc2ccccc2)CC1`?
**A.** Ratio Ki [1]: > 44; Ki (Mu-type opioid receptor): > 4650 nM; Ratio Ki [2]: > 44; Ki [3]: > 4650 nM; Ki [4]: 106 nM

**Q.** `COc1cccc(NC(=O)N2CCC(c3ccccc3)(c3nccn3Cc3ccccc3)CC2)c1` was tested. Which Ki (Mu-type opioid receptor) did it give?
**A.** 1380 nM

**Q.** And the Ki [3]?
**A.** 152 nM

**Q.** `c1ccc(Cn2ccnc2C2(c3ccccc3)CCN(c3nc4ccccc4s3)CC2)cc1` was tested. Which Ratio Ki [1] did it give?
**A.** > 63

**Q.** What about the Ki (Mu-type opioid receptor) of the same compound?
**A.** > 4650 nM

**Q.** And the Ki [4]?
**A.** 73 nM

**Q.** What about the EC50 [5] of the same compound?
**A.** 26 nM

**Q.** `O=C(Nc1ccccc1)N1CCC(c2ccccc2)(c2ncc[nH]2)CC1` was tested. Which Ki (Mu-type opioid receptor) did it give?
**A.** > 465 nM

**Q.** And the Ki [3]?
**A.** > 4650 nM

**Q.** What about the Ki [4] of the same compound?
**A.** > 465 nM

**Q.** What does the source list for `CC(c1ccccc1)n1ccnc1C1(c2ccccc2)CCN(C(=O)Nc2ccccc2)CC1` (configuration not stated)?
**A.** Ki (Mu-type opioid receptor): 497 nM; Ki [3]: > 465 nM

**Q.** With `CCNC(=O)N1CCC(c2ccccc2)(c2nccn2Cc2ccccc2)CC1` as the compound, how does the Ki (Mu-type opioid receptor) read?
**A.** > 4650 nM

**Q.** And the Ki [3]?
**A.** 242 nM

**Q.** What does the source list for `COc1ccc(NC(=O)N2CCC(c3ccccc3)(c3nccn3Cc3ccccc3)CC2)cc1`?
**A.** Ratio Ki [1]: > 10; Ki (Mu-type opioid receptor): > 465 nM; Ki [4]: 44 nM

**Q.** `COc1cccc(Cn2ccnc2C2(c3ccccc3)CCN(C(=O)Nc3ccccc3)CC2)c1` was tested. Which Ratio Ki [1] did it give?
**A.** 15

**Q.** And the Ki (Mu-type opioid receptor)?
**A.** 3250 nM

**Q.** What about the Ratio Ki [2] of the same compound?
**A.** 9

**Q.** And the Ki [3]?
**A.** 2060 nM

**Q.** And the Ki [4]?
**A.** 217 nM

**Q.** What does the source list for `c1ccc(Cn2ccnc2C2(c3ccccc3)CCN(c3ncccn3)CC2)cc1`?
**A.** Ratio Ki [1]: > 258; Ki (Mu-type opioid receptor): > 4650 nM; Ratio Ki [2]: 28; Ki [3]: 505 nM; Ki [4]: 18 nM; EC50 [5]: 14 nM
